Here are results for three compounds from ChEMBL document CHEMBL1143412, “RSV604, a novel inhibitor of respiratory syncytial virus replication” (Antimicrob Agents Chemother, 2007).

Calls of active or inactive are those of the source. No cut-off for these calls is given here.

Data set [1] relates to Respiratory syncytial virus. As to the kind of experiment: Antiviral activity against RSV infected human Hep2 cells assessed as plaque reduction […] by plaque reduction assay. Details: scale not given: the % may be the effect or the level left. Type of data set: functional, HEp-2. On the technique in general: Plaques are areas of infected cells; plaque reduction assays count them against a control.

Data set [2] deals with Respiratory syncytial virus. The data set can be described thus: Antiviral activity against RSV infected human Hep2 cells assessed as reduction of plaque formation pretreated 2 hrs before viral infection. Type of data set: functional, organism-based. Conditions: HEp-2. The essentials: (§1)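 Plaque reduction in HEp-2 cells with compound added either 2 h before infection or 6 h after. Duplicate wells per dilution. Percent plaque reduction calculated against compound-free infected wells. Four independent experiments.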

For data set [3], the system named is Respiratory syncytial virus. The data set can be described thus: Antiviral activity against RSV infected human Hep2 cells assessed as reduction of plaque formation treated 6 hrs after viral infection. Conditions: HEp-2. The format is functional, organism-based. The method, boiled down: as §1
Data set [4] relates to Respiratory syncytial virus. As to the kind of experiment: Antiviral activity against RSV RSS infected human Hep2 cells assessed as reduction of viral antigen synthesis after 3 days by ELISA. Type of data set: functional, organism-based. Conditions: HEp-2, 72 h. The essentials:
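HEp-2 cells seeded at 5 × 10³ per well in DMEM/10% FBS for 24 h, infected with RSV RSS at MOI about 0.02, serial compound dilutions for 3 days. Cells fixed and permeabilised in methanol-acetone, blocked in milk-Tween. Probed with mouse anti-RSV monoclonal then HRP anti-mouse. Developed with o-phenylenediamine/H2O2, absorbance […].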
Background: ELISA stands for enzyme-linked immunosorbent assay.

Data set [5] has as its system Respiratory syncytial virus. The data set can be described thus: Antiviral activity against RSV RSS infected human Hep2 cells after 5 days by plaque reduction assay. The format is functional, organism-based. As to conditions: HEp-2, 120 h. The essentials:
(§2)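 HEp-2 monolayers in six-well plates infected with 0.2 ml of 500 PFU/ml virus. After 2 h, overlaid with DMEM, 2% FBS, 0.6% agarose plus compound dilution series. Incubated 5 days, formaldehyde-fixed, plaques stained with methylene blue or immunostained and counted. Activity expressed as percent of plaques in untreated infected wells.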

Data set [6] is described as follows: Cytotoxicity against RSV RSS infected human Hep2 cells after 6 days by XTT assay. The format is cell-based, HEp-2.
Data set [7] relates to Respiratory syncytial virus. The data set can be described thus: Antiviral activity against RSV B infected human Hep2 cells after 5 days by plaque reduction assay. Conditions: HEp-2, 120 h. The format is functional, organism-based. The essentials:
as §2

For data set [8], the system named is Respiratory syncytial virus. The data set can be described thus: Antiviral activity against DMSO-passaged wild type RSV RSS infected human Hep2 cells by plaque reduction assay. The format is functional, organism-based. As to conditions: HEp-2. The essentials:
as §2

Data set [9] relates to Respiratory syncytial virus. As to the kind of experiment: Antiviral activity against plaque picked A-33903-resistant RSV RSS from passage 2 in human Hep2 cells by plaque reduction assay. Type of data set: functional, organism-based. Conditions: HEp-2. The method, boiled down: as §2
In data set [10] the test system is Respiratory syncytial virus. The data set can be described thus: Antiviral activity against RSV RSS infected human Hep2 cells assessed as inhibition of virus-induced cell death after 6 days by XTT assay. As to conditions: HEp-2, 144 h. Type of data set: functional, organism-based. The method, boiled down: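 HEp-2 cells seeded at 4 × 10³ per well in DMEM with 10% FBS, infected next day with RSV RSS dosed to give about 80% cytopathic effect by day 6. Serial compound dilutions (top 10 μM, 0.5% DMSO) present throughout. Viability read by XTT reduction after 6 days. EC50 taken as 50% reduction in virus-induced cell death.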
(In general: Tetrazolium dyes change colour on reduction, which living cells bring about.)

Data set [11] concerns Respiratory syncytial virus. The data set can be described thus: Antiviral activity against RSV Long infected human Hep2 cells after 5 days by plaque reduction assay. Type of data set: functional, organism-based. Conditions: HEp-2, 120 h. The method, boiled down:
as §2

Data set [12] has as its system Respiratory syncytial virus. As to the kind of experiment: Drug resistance, ratio of EC50 for plaque picked A-33903-resistant RSV RSS from passage 2 to EC50 for DMSO-passaged wild type RSV RSS. Type of data set: functional.
The nature of data set [13]: Therapeutic index, CC50 for human Hep2 cells to EC50 for RSV RSS. Type of data set: cell-based, HEp-2. As to conditions: read-out: Ratio CC50/EC50. The essentials: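 Ratio of CC50 from uninfected HEp-2 XTT control plates to EC50 from RSV RSS-infected XTT plates, both read after 6 days.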
The subject of data set [14] is Respiratory syncytial virus. The data set can be described thus: Antiviral activity against RSV A2 infected human Hep2 cells after 5 days by plaque reduction assay. Conditions: A2, HEp-2, 120 h. The format is functional, organism-based. The essentials:
as §2

`O=c1n(Cc2nc3ccccc3n2CCCCO)c2cnccc2n1C1CC1`: the Activity in [1] worked out at 50%. Also, the result in [2] was Active. Also, in data set [3], the outcome was inactive.
In general, EC50 refers to the concentration giving half of the maximal effect. As a reminder, the CC50 is the concentration that lowers cell viability or growth by half. Take `COc1cc([N+](=O)[O-])ccc1C(=O)N[C@H]1N=C(c2ccccc2)c2ccccc2NC1=O`: the EC50 was 0.5 µM in [4]; 0.8 µM in data set [5]; 0.23 µM in data set [7]; 0.4 µM in data set [8]; 1.3 µM in [9]; 0.9 µM in data set [10]. Besides, it took 0.57 µM to reach a half-maximal effect in [11] (EC50). The same compound displayed a CC50 at 144 h in data set [6] of over 50 µM. Further, the “fold change (FC)” value in data set [12] came to 3.3. For the same compound, in data set [13], the selectivity ratio was over 55.
`COc1ccccc1C(=O)NC1N=C(c2ccccc2)c2ccccc2NC1=O` (stereo not given): the EC50 in data set [4] stood at 1.1 µM; in data set [5], 1.4 µM; in data set [14], 1.2 µM; in data set [10] it was 3 µM; in data set [11] it was 1.2 µM. In addition, the CC50 at 144 h in data set [6] is over 50 µM. For the same compound, the selectivity ratio in data set [13] is over 16.
